In ChEMBL document CHEMBL3244354, “Syntheses and biological activities of 7 beta-methyl steroids” (J Med Chem, 1979):
Activity calls are given as the source filed them. The calls are words filed in the database; no cut-off is given here.

Legend:
[1] = tested on: Rattus norvegicus; test: Effect on thymus weight in rat 13762 cells allografted Fischer 344 rat at 100 mg/kg, ip qd for 20 days relative to control; type: functional; conditions: route intraperitoneal
Procedure, shortened: (§1)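 Female Fischer 344 rats, about 40 days old, received subcutaneous right-side grafts of 13762 mammary adenocarcinoma on day 0. From day 1 they got test compound in sesame oil ip daily for 20 days at 10 or 100 (mg/kg)/day. Vehicle controls got 0.5 mL/day. Endpoints were survivors/treated and FBW (minus tumor)/IBW. Tumor weight, final tumor size (length + width/2), and organ weights per 100 g were reported as % control.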

[2] = tested on: Rattus norvegicus; test: Effect on uterine weight in rat 13762 cells allografted Fischer 344 rat at 100 mg/kg, ip qd for 20 days relative to control; type: functional; conditions: route intraperitoneal; procedure, shortened: as §1
[3] = tested on: Rattus norvegicus; test: Toxicity in rat 13762 cells allografted in Fischer 344 rat assessed as ratio of final body weight to initial body weight at 100 mg/kg, ip qd for 20 days; type: organism-based; set-up: dose 100 mg/kg, route intraperitoneal; conditions: in vivo, 480 h; procedure, shortened: as §1
[4] = tested on: Rattus norvegicus; test: Effect on ovarian weight in rat 13762 cells allografted Fischer 344 rat at 100 mg/kg, ip qd for 20 days relative to control; type: functional; conditions: route intraperitoneal; procedure, shortened: as §1
[5] = tested on: Rattus norvegicus; test: Effect on spleen weight in rat 13762 cells allografted Fischer 344 rat at 100 mg/kg, ip qd for 20 days relative to control; type: functional; conditions: route intraperitoneal; procedure, shortened: as §1
[6] = tested on: 13762; test: Antitumor activity against rat 13762 cells allografted in Fischer 344 rat assessed as host survival at 100 mg/kg, ip qd for 20 days; type: functional, organism-based; set-up: dose 100 mg/kg; procedure, shortened: as §1
[7] = tested on: Rattus norvegicus; test: Effect on pituitary weight in rat 13762 cells allografted Fischer 344 rat at 100 mg/kg, ip qd for 20 days relative to control; type: functional, Pituitary gland cell; conditions: route intraperitoneal; procedure, shortened: as §1
[8] = tested on: 13762; test: Antitumor activity against rat 13762 cells allografted in Fischer 344 rat assessed as tumor weight at 100 mg/kg, ip qd for 20 days relative to control; type: functional; conditions: route intraperitoneal; procedure, shortened: as §1
[9] = tested on: Rattus norvegicus; test: Effect on adrenal weight in rat 13762 cells allografted Fischer 344 rat at 100 mg/kg, ip qd for 20 days relative to control; type: functional; conditions: route intraperitoneal; procedure, shortened: as §1
[10] = tested on: 13762; test: Antitumor activity against rat 13762 cells allografted in Fischer 344 rat assessed as final tumor size at 10 mg/kg, ip qd for 20 days relative to control; type: functional; conditions: route intraperitoneal; procedure, shortened: as §1
[11] = tested on: Rattus norvegicus; test: Androgenic activity in castrate rat assessed as change in body weight at 3 mg, sc qd for 7 days by autopsy analysis (reference value: 88 gram); type: functional
[12] = tested on: 13762; test: Antitumor activity against rat 13762 cells allografted in Fischer 344 rat assessed as tumor weight at 10 mg/kg, ip qd for 20 days relative to control; type: functional; conditions: route intraperitoneal; procedure, shortened: as §1
[13] = tested on: Rattus norvegicus; test: Androgenic activity in castrate rat assessed as seminal vesicle weight at 3 mg, sc qd for 7 days by autopsy analysis (reference value: 13.6 +/- 0.19 mg); type: functional
[14] = tested on: Rattus norvegicus; test: Effect on adrenal weight in rat 13762 cells allografted Fischer 344 rat at 10 mg/kg, ip qd for 20 days relative to control; type: functional; conditions: route intraperitoneal; procedure, shortened: as §1
[15] = tested on: Rattus norvegicus; test: Effect on thymus weight in rat 13762 cells allografted Fischer 344 rat at 10 mg/kg, ip qd for 20 days relative to control; type: functional; conditions: route intraperitoneal; procedure, shortened: as §1
[16] = tested on: Rattus norvegicus; test: Effect on uterine weight in rat 13762 cells allografted Fischer 344 rat at 10 mg/kg, ip qd for 20 days relative to control; type: functional; conditions: route intraperitoneal; procedure, shortened: as §1
[17] = tested on: Rattus norvegicus; test: Effect on spleen weight in rat 13762 cells allografted Fischer 344 rat at 10 mg/kg, ip qd for 20 days relative to control; type: functional; conditions: route intraperitoneal; procedure, shortened: as §1
[18] = tested on: Rattus norvegicus; test: Toxicity in rat 13762 cells allografted in Fischer 344 rat assessed as ratio of final body weight to initial body weight at 10 mg/kg, ip qd for 20 days; type: organism-based; set-up: dose 10 mg/kg, route intraperitoneal; conditions: in vivo, 480 h; procedure, shortened: as §1
[19] = tested on: Rattus norvegicus; test: Myotrophic activity in castrate rat assessed as levator ani weight at 3 mg, sc qd for 7 days by autopsy analysis (reference value: 23.6 +/- 1.08 mg); type: functional
[20] = tested on: Rattus norvegicus; test: Effect on ovarian weight in rat 13762 cells allografted Fischer 344 rat at 10 mg/kg, ip qd for 20 days relative to control; type: functional; conditions: route intraperitoneal; procedure, shortened: as §1
[21] = tested on: 13762; test: Antitumor activity against rat 13762 cells allografted in Fischer 344 rat assessed as host survival at 10 mg/kg, ip qd for 20 days; type: functional, organism-based; set-up: dose 10 mg/kg; procedure, shortened: as §1
[22] = tested on: Rattus norvegicus; test: Androgenic activity in castrate rat assessed as ventrol prostate weight at 3 mg, sc qd for 7 days by autopsy analysis (reference value: 17.5 +/- 0.41 mg); type: functional, Prostate gland

SMILES | Activity [1] | Activity [2] | Ratio [3] | Activity [4] | Activity [5] | Activity [6] | Activity [7] | Activity [8] | Activity [9] | Activity [11] | Activity [13] | Activity [19] | Activity [22] | also measured
C[C@H]1CC2=CC(=O)CC[C@]2(C)[C@H]2CC[C@@]3(C)[C@@H](CC[C@]3(C)O)[C@H]12 [CALUSTERONE] | 57% | 148% | 1.64 | 60% | 115% | Active | 80% | 123% | 73% | – | – | – | – | –
CC(=O)O[C@H]1CC[C@H]2[C@@H]3[C@@H](C)C[C@H]4CC(=O)CC[C@]4(C)[C@H]3CC[C@]12C | 48% | 151% | 1.81 | 62% | 108% | Active | 56% | 132% | 68% | 90 g | 45.8 mg | 63.3 mg | 81.4 mg | Activity [10]: 90%; Activity [12]: 84%; Activity [14]: 68%; Activity [15]: 71%; Activity [16]: 143%; Activity [17]: 77%; Ratio [18]: 1.58; Activity [20]: 77%; Activity [21]: Active
C[C@H]1CC2=CC(=O)CC[C@]2(C)[C@H]2CC[C@]3(C)[C@@H](O)CC[C@H]3[C@H]12 | 47% | 202% | 1.58 | 72% | 108% | Active | 73% | 103% | 70% | – | – | – | – | –
CC(=O)O[C@H]1CC[C@H]2[C@@H]3[C@@H](C)C[C@H]4CSC[C@]4(C)[C@H]3CC[C@]12C | 79% | 128% | 1.55 | 87% | 145% | Active | 90% | 133% | 87% | 90 g | 11.8 mg | 25.7 mg | 18.6 mg | Activity [10]: 85%; Activity [12]: 85%; Activity [14]: 101%; Activity [15]: 125%; Activity [16]: 124%; Activity [17]: 81%; Ratio [18]: 1.5; Activity [20]: 105%; Activity [21]: Active
CCC(=O)O[C@H]1CC[C@H]2[C@@H]3CCC4=CC(=O)CC[C@]4(C)[C@H]3CC[C@]12C [TESTOSTERONE PROPIONATE] | – | – | – | – | – | – | – | – | – | 98 g | 65.9 mg | 68.2 mg | 126 mg | –
CC(=O)O[C@H]1CC[C@H]2[C@@H]3CC[C@H]4CSC[C@]4(C)[C@H]3CC[C@]12C | – | – | – | – | – | – | – | – | – | 95 g | 48.6 mg | 65.2 mg | 61.9 mg | –
CC(=O)O[C@H]1CC[C@H]2[C@@H]3CCC4=CC(=O)CC[C@]4(C)[C@H]3CC[C@]12C | 31% | 179% | 1.68 | 65% | 100% | Active | 71% | 123% | 88% | – | – | – | – | –
